# How the values were obtained:
# Substance-P receptor [1] = biological target: T1, Substance-P receptor (Homo sapiens, UniProt P25103); test: Binding affinity towards human Tachykinin receptor 1 expressed in CHO cells using [3H]-substance P; Less than 50% inhibition at 10e-5 M; type: cell-based
# [2] = biological target: Sodium-dependent serotonin transporter (Rattus norvegicus, UniProt P31652); test: Binding affinity at serotonin transporter from rat cerebral cortex by [3H]-paroxetine displacement.; type: tissue-based
# In short: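 Rat cerebral cortex membranes (100–200 μg protein) were incubated 120 min at 25 °C in 50 mM Tris–HCl pH 7.4 with 2 mM MgCl2 and 0.05 nM radioligand. Nonspecific binding was defined with 5 μM imipramine.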
# [3] = Lipophilicity; type: physicochemical
# Substance-P receptor [4] = biological target: T1, Substance-P receptor; test: Binding affinity at human Tachykinin receptor 1 expressed in CHO cells by [3H]-substance P displacement.; type: cell-based
# In short: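 Membranes (10–20 μg protein) from CHO cells expressing human NK1 receptor were incubated 60 min at 25 °C in 50 mM Tris–HCl pH 7.4 with 2 mM MgCl2, 100 μg/mL bacitracin and 0.25 nM [3H]substance P.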
# T1 sequence (P25103 whole entry): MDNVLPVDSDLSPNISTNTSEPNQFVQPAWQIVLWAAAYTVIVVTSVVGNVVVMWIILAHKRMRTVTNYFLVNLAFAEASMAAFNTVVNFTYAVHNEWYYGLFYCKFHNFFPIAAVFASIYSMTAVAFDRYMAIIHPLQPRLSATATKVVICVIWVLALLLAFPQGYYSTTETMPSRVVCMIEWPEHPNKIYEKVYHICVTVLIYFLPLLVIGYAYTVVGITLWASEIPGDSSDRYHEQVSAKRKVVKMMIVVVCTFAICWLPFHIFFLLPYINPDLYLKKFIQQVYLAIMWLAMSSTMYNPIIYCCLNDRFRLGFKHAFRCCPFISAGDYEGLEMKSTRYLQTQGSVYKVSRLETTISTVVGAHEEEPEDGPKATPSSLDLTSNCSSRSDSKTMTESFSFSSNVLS
# Chain of Sodium-dependent serotonin transporter (P31652 whole entry): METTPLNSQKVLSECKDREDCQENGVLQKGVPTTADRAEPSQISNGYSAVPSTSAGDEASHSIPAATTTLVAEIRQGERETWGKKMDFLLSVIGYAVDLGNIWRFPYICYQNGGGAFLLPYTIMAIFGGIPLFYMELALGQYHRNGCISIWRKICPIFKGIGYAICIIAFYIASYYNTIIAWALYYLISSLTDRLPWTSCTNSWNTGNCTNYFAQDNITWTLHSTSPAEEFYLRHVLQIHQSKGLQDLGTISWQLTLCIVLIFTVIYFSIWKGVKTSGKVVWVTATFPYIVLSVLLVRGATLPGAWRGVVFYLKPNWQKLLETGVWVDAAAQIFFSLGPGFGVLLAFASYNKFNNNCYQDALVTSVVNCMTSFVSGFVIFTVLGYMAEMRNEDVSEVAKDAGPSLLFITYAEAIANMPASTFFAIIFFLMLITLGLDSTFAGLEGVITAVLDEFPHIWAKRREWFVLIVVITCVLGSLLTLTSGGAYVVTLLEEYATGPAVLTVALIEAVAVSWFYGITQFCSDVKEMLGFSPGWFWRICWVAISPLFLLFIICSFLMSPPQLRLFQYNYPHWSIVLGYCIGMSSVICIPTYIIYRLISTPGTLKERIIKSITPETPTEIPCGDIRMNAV
smiles,measurement,setting,value
O=C(COc1cc(F)cc(F)c1)N(Cc1cccc(Cl)c1)C1CCNCC1,inhibition,Substance-P receptor [1],< 5%
same,IC50,[2],20 nM
same,Log K' IAM,[3],2.4
O=C(COc1cc(Cl)cc(Cl)c1)N(Cc1cccc(Cl)c1)C1CCNCC1,IC50,Substance-P receptor [4],126 nM
same,IC50,[2],50.1 nM
same,Log K' IAM,[3],3.1
O=C(COc1cc(C(F)(F)F)cc(C(F)(F)F)c1)N(Cc1cccc(Cl)c1)C1CCNCC1,IC50,Substance-P receptor [4],25.1 nM
same,IC50,[2],158 nM
same,Log K' IAM,[3],3.4
Cc1cc(C)cc(OCC(=O)N(Cc2cccc(Cl)c2)C2CCNCC2)c1,IC50,Substance-P receptor [4],100 nM
same,IC50,[2],25.1 nM
same,Log K' IAM,[3],2.6
O=C(COc1cc(F)cc(C(F)(F)F)c1)N(Cc1cccc(Cl)c1)C1CCNCC1,inhibition,Substance-P receptor [1],< 5%
same,IC50,[2],100 nM
same,Log K' IAM,[3],2.9
O=C(CCc1cc(C(F)(F)F)cc(C(F)(F)F)c1)N(Cc1ccccc1Cl)C1CCNCC1,IC50,Substance-P receptor [4],100 nM
same,IC50,[2],200 nM
same,Log K' IAM,[3],3.2
Cc1cccc(CN(C(=O)COc2cc(C(F)(F)F)cc(C(F)(F)F)c2)C2CCNCC2)c1,IC50,Substance-P receptor [4],79.4 nM
same,IC50,[2],251 nM
same,Log K' IAM,[3],3.3
O=C(COc1cc(C(F)(F)F)cc(C(F)(F)F)c1)N(c1cccc(Cl)c1)C1CCNCC1,IC50,Substance-P receptor [4],200 nM
same,IC50,[2],158 nM
same,Log K' IAM,[3],3
O=C(COc1cc(C(F)(F)F)cc(C(F)(F)F)c1)N(Cc1ccccc1Cl)C1CCNCC1,IC50,Substance-P receptor [4],126 nM
same,IC50,[2],158 nM
same,Log K' IAM,[3],3.2
O=C(COc1cc(C(F)(F)F)cc(C(F)(F)F)c1)N(c1cc(Cl)cc(Cl)c1)C1CCNCC1,inhibition,Substance-P receptor [1],< 5%
same,IC50,[2],158 nM
same,Log K' IAM,[3],3.4
O=C(CCc1cc(C(F)(F)F)cc(C(F)(F)F)c1)N(Cc1ccc(F)cc1)C1CCNCC1,IC50,Substance-P receptor [4],31.6 nM
same,IC50,[2],316 nM
same,Log K' IAM,[3],2.9
O=C(CCc1cc(C(F)(F)F)cc(C(F)(F)F)c1)N(c1ccc(F)cc1)C1CCNCC1,IC50,Substance-P receptor [4],200 nM
same,IC50,[2],251 nM
same,Log K' IAM,[3],2.9
Cc1cccc(CN(C(=O)CCc2cc(C(F)(F)F)cc(C(F)(F)F)c2)C2CCNCC2)c1,IC50,Substance-P receptor [4],25.1 nM
same,IC50,[2],200 nM
same,Log K' IAM,[3],3.2
O=C(COc1cc(C(F)(F)F)cc(C(F)(F)F)c1)N(c1ccc(F)cc1)C1CCNCC1,IC50,Substance-P receptor [4],316 nM
same,IC50,[2],631 nM
same,Log K' IAM,[3],2.5
O=C(COc1cc(F)cc(C(F)(F)F)c1)N(c1ccc(Cl)c(Cl)c1)C1CCNCC1,inhibition,Substance-P receptor [1],< 5%
same,IC50,[2],39.8 nM
same,Log K' IAM,[3],3
Fc1ccc(N(CCCc2cc(C(F)(F)F)cc(C(F)(F)F)c2)C2CCNCC2)cc1,IC50,Substance-P receptor [4],50.1 nM
same,IC50,[2],39.8 nM
same,Log K' IAM,[3],3.9
Fc1ccc(CN(CCCc2cc(C(F)(F)F)cc(C(F)(F)F)c2)C2CCNCC2)cc1,IC50,Substance-P receptor [4],126 nM
same,IC50,[2],25.1 nM
same,Log K' IAM,[3],3.8
O=C(COc1cc(C(F)(F)F)cc(C(F)(F)F)c1)N(c1ccc(Cl)c(Cl)c1)C1CCNCC1,IC50,Substance-P receptor [4],31.6 nM
same,IC50,[2],158 nM
same,Log K' IAM,[3],3.4
